{
  "source": "paper PMC5947295",
  "about": "(Clinical Pharmacology in Drug Development, 2018)",
  "key": {"[1]": {"settings": "phase 2, small number of subjects; cited from earlier work"}, "plasma Aβ peptides": {"test_system": "plasma Aβ peptides", "settings": "single dose at the highest dose studied, SAD study; cited from earlier work"}, "BACE1 [2]": {"test_system": "BACE1", "settings": "read-out: In vitro 50% inhibitory concentration (IC50) for BACE1; cited from earlier work"}, "[3]": {"settings": "elderly healthy subjects and patients with mild to moderate AD, up to 750 mg single dose or 150 mg multiple dose; cited from earlier work"}, "Caco‐2": {"test_system": "Caco‐2", "settings": "cited from earlier work"}, "[4]": {"settings": "cited from earlier work; for Cmax: single 150‐mg dose"}, "[5]": {"test_system": "plasma, cerebrospinal fluid (CSF), and brain Aβ1–40, Aβ1–42, and sAPPβ concentrations", "settings": "mouse; cited from earlier work"}, "[6]": {"test": "Phase 1 randomized 3-period crossover relative bioavailability study, plasma PK", "assay_type": "in vivo", "settings": "both, human, po, 50 mg"}, "[7]": {"test_system": "plasma, cerebrospinal fluid (CSF), and brain Aβ1–40, Aβ1–42, and sAPPβ concentrations", "settings": "dog; cited from earlier work"}, "BACE1 [8]": {"test_system": "BACE1", "settings": "in vitro; cited from earlier work"}, "[9]": {"test": "Safety and tolerability monitoring in the crossover study", "assay_type": "in vivo, human", "settings": "healthy subjects", "summary_of_the_method": "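Single oral 50 mg dose on days 1, 8 and 15 as 10 mL solution (5 mg/mL), tablet A or tablet B, with 7–10-day washout. Dosed after an overnight fast with 240 mL water, fasted to 4 h postdose. AEs, hematology, chemistry (ALT, AST, ALP), urinalysis, vitals, ECG, physical/neurological examination and C-SSRS were monitored throughout.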"}, "[10]": {"test_system": "plasma and CSF Aβ peptides", "settings": "once‐weekly (70‐mg) dosing schedule; cited from earlier work"}, "[11]": {"settings": "single oral dose of [14C]‐lanabecestat; cited from earlier work"}, "[12]": {"test_system": "plasma, cerebrospinal fluid (CSF), and brain Aβ1–40, Aβ1–42, and sAPPβ concentrations", "settings": "guinea pig; cited from earlier work"}, "Caco-2 permeability": {"test": "Caco-2 permeability", "assay_type": "in vitro ADME", "settings": "human"}, "[13]": {"settings": "single 50 mg dose, safety set n = 16"}},
  "note": "Like-named read-outs stand apart in the source and are kept apart here.",
  "data": [
    {"smiles": "NC1=N[C@@]2(c3cc(NC(=O)c4ccc(F)cn4)ccc3F)COC[C@H]2CS1", "note": "[LY2886721]", "values": [
      {"measurement": "Liver safety finding that terminated clinical development", "setting": "[1]", "value": "elevations in circulating liver‐enzyme activity"}
    ]},
    {"smiles": "CC#Cc1cncc(-c2ccc3c(c2)[C@@]2(N=C(C)C(N)=N2)[C@]2(CC[C@H](OC)CC2)C3)c1", "note": "[lanabecestat, [1r,1′R,4R]‐4‐methoxy‐5″‐methyl‐6′‐[5‐(prop‐1‐yn‐1‐yl)pyridin‐3‐yl]‐3′H‐dispiro[cyclohexane‐1,2′‐indene‐1′,2″‐imidazol]‐4″‐amine]", "values": [
      {"measurement": "Duration of suppression of plasma Aβ peptides", "setting": "plasma Aβ peptides", "value": "up to 3 weeks"},
      {"measurement": "IC50", "setting": "BACE1 [2]", "value": 0.6, "unit": "nM"},
      {"measurement": "Safety and tolerability", "setting": "[3]", "value": "no safety or tolerability concerns"},
      {"measurement": "Mean Caco‐2 apical‐to‐basolateral Papp permeability", "setting": "Caco‐2", "value": "34.8 × 10^‐6 cm/s"},
      {"measurement": "Cmax", "setting": "[4]; fasted", "value": 701, "unit": "ng/mL"},
      {"measurement": "Cmax", "setting": "[4]; fed", "value": 499, "unit": "ng/mL"},
      {"measurement": "Effect of food intake on AUC", "setting": "[4]; food intake", "value": "minimal effect"},
      {"measurement": "tmax with food intake (later tmax)", "setting": "[4]; food intake", "value": "~2", "unit": "h"},
      {"measurement": "Plasma, CSF and brain Aβ1–40, Aβ1–42 and sAPPβ concentrations", "setting": "[5]", "value": "robustly reduced"},
      {"measurement": "half-life", "setting": "[6]", "value": "~16", "unit": "h"},
      {"measurement": "Plasma, CSF and brain Aβ1–40, Aβ1–42 and sAPPβ concentrations", "setting": "[7]", "value": "robustly reduced"},
      {"measurement": "Off‐rate from BACE1, half‐life", "setting": "BACE1 [8]", "value": "approximately 9 hours"},
      {"measurement": "Tolerability", "setting": "[9]; single 50 mg dose as solution or tablet", "value": "well tolerated"},
      {"measurement": "Severity of adverse events", "setting": "[9]; single 50 mg dose", "value": "mild"},
      {"measurement": "Subjects reporting adverse events", "setting": "[9]; single 50 mg dose, 16 subjects", "value": 37.5, "unit": "%"},
      {"measurement": "Number of subjects with ≥1 TEAE", "setting": "[9]; [13]", "value": "6 (37.5) n (%)"},
      {"measurement": "TEAE: Dizziness", "setting": "[9]; [13]", "value": "1 (6.3) n (%)"},
      {"measurement": "TEAE: Dry skin", "setting": "[9]; [13]", "value": "2 (12.5) n (%)"},
      {"measurement": "TEAE: Headache", "setting": "[9]; [13]", "value": "2 (12.5) n (%)"},
      {"measurement": "TEAE: URTI", "setting": "[9]; [13]", "value": "1 (6.3) n (%)"},
      {"measurement": "Changes in liver‐related clinical chemistry parameters", "setting": "[9]; single 50 mg doses", "value": "no significant changes"},
      {"measurement": "Suppression of plasma and CSF Aβ peptides", "setting": "[10]", "value": "prolonged suppression"},
      {"measurement": "Radioactive dose recovered in feces", "setting": "[11]", "value": 74, "unit": "%"},
      {"measurement": "Radioactive dose recovered in urine", "setting": "[11]", "value": 25, "unit": "%"},
      {"measurement": "Plasma, CSF and brain Aβ1–40, Aβ1–42 and sAPPβ concentrations", "setting": "[12]", "value": "robustly reduced"},
      {"measurement": "Papp", "setting": "Caco-2 permeability", "value": "> 10", "unit": "×10⁻⁶ cm/s"}
    ]}
  ]
}
